This passage reports cytotoxicity results from ChEMBL document CHEMBL4513216, “Probing the Open Global Health Chemical Diversity Library for Multistage-Active Starting Points for Next-Generation Antimalarials” (ACS Infect Dis, 2020).

The nature of this series: Toxicity liver stage against HepG2, at 10uM. The format is cell-based. Set-up: test concentration 10 uM, cell line HepG2-A16-CD81EGFP. Conditions: human, HepG2-A16-CD81EGFP cells; read-out: INHIBITION
Put shortly: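 Uninfected HepG2-A16-CD81EGFP cells, 3 × 10^3 per well, 1536-well, plated on prespotted compound at 10 μM final, parasite-free screening media added to match infected plates; puromycin 10 μM positive, DMSO 0.5% negative; run in parallel with 48 h PbLuc assay at 37 °C, 5% CO2; viability by CellTiter-Glo luminescence, normalized to controls.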
For `Cn1cc(Cl)cc1C(=O)N1CCCN(Cc2nccn2C)CC1`, the cytotoxicity at 10 µM was -6.04%.
In the case of `O=C(c1ccco1)N1CCO[C@@H]2CNC[C@@H]21` it was -108%; in that of `CC(C)CNC(=O)c1[nH]nc(C2CC2)c1Br`, 2.71%; in that of `CN(C)C(=O)CN1CC[C@H]2CN(C3CCOCC3)C[C@@H]2C1=O`, -3.84%.
In the case of `CSCCC(=O)N1CCC(c2nnc(CN(C)CCO)n2C)CC1` it was 0.583%; in that of `Cc1ccc2c(c1)OC1(NC2=O)C(=O)N(C)c2ccccc21` (centres undefined), -23.8%.
As for `CC(C)(C)S(=O)(=O)c1ccc(N2CCC(n3ccnc3)CC2)cn1`, the cytotoxicity at 10 µM was -6.62%.
In the case of `O=C(NCC1CCOC1)c1csc(-c2ccco2)n1` (centres undefined), the cytotoxicity at 10 µM is -6.49%.
In the case of `Cc1cc(C)c(C(=O)NC2CCCc3nc(N(C)C)ncc32)cc1C` (centres undefined) it was -1.25%; in that of `CC(C)(O)CCc1ccc(C(=O)NCCC2CCOC2)cc1` (centres undefined), 0.824%; in that of `COCc1cc(N2CCN(C3CCCCC3)CC2)n2nccc2n1`, 3.59%.
The figure for `COc1cc(S(=O)(=O)N2CCc3ccccc32)cc(C(=O)O)c1OC` is -7.54%.
The figure for `CCn1nc(C)c2ncnc(N(C)Cc3ccco3)c21` is 8.88%.
As for `CN(C)C(=O)N1Cc2nnn(CC3CC3)c2C(COCC2CC2)C1` (centres undefined), the cytotoxicity at 10 µM is 8.26%.
The figure for `CCC(C)(NCc1nc(C)c(C)o1)c1nccs1` (centres undefined) is -2.05%; for `NS(=O)(=O)c1cccnc1Nc1cccc(Cl)c1Cl` it is -2.19%; for `Cc1cccc(CN2C(=O)CCC23CCN(Cc2cccn2C)CC3)n1` it is 5.61%.
In the case of `CN(C(=O)c1cccn1C)C1CCC(NC(=O)OC(C)(C)C)CC1` (centres undefined) it was -4.18%; in that of `COCCOCC1(CNCc2cccc(OC)c2)C[C@@H](O)[C@@H](O)C1` (some centres undefined), 0.994%; in that of `Cc1sc(NC(=O)CN(C)CCOc2cccc(F)c2)c(C)c1C`, 4.21%.
In the case of `Cn1ccc(C(=O)NC2CCC23CCN(Cc2ccc(F)cc2)CC3)c1` (centres undefined) it was -147%; in that of `CCN1CCN(C(=O)C2CCOC2)c2ccccc21` (centres undefined), 2.54%; in that of `CN(C)CC1CSCCCN1S(=O)(=O)Cc1cccc(F)c1` (centres undefined), -3.63%.
`CCCNC(=O)CSCc1ccc(S(=O)(=O)N(C)C)o1`: the cytotoxicity at 10 µM turned out to be 9.8%.
Consider `COc1ccccc1CN1CC[C@H]2[C@@H](C1)[C@H](c1ccsc1)CN2C(C)=O`, for which the cytotoxicity at 10 µM is -12.4%.
The figure for `COc1ccc(F)cc1C(=O)N1CCC2(CCC(=O)N(C(C)C)C2)CC1` is -4.75%; for `CC(C)n1nc2c(cc1=O)CN(CC(=O)N(C)c1nccs1)CC2` it is -9.94%.
For `CCc1nc(C2CCCN2C(=O)c2cnc3n[nH]c(C)c3c2)no1` (centres undefined), the cytotoxicity at 10 µM was found to be 7.76%.
Turning to `CCC1=N[C@@]2(CC[C@@H]3CN(C(=O)NCC(C)C)C[C@@H]32)C(=O)N1CC1CC1`, the cytotoxicity at 10 µM was found to be 9.61%.
In the case of `COC(=O)NCC(=O)NC(c1ccc(Cl)cc1)C(F)(F)F` (centres undefined) it was 9.09%.
In the case of `CN(C)c1nc2c(c(NCc3cc(O)ncn3)n1)CCCC2` it was -12.4%; in that of `Cc1cccc(CNCC2(O)CCCN(CC3CCCCC3)C2=O)n1` (centres undefined), -10.5%.
As to `O=S(=O)(c1cccs1)N1CCN2C[C@H](OCC3CC3)C[C@H]2C1`, the cytotoxicity at 10 µM stood at 11.9%.
As for `Clc1ccc(CN2CCC3(CC2)CC(c2cccnc2)=NO3)cc1`, the cytotoxicity at 10 µM was determined as 17.5%.
In the case of `Cc1ccc(C(=O)NCCNC(=O)N(C)C(C)c2ccccn2)cc1` (centres undefined) it was 7.97%; in that of `N#Cc1ccc(NCc2cccnc2N2CCC(C(N)=O)CC2)cn1`, -47.9%.
Regarding `Cc1noc(C)c1C(=O)N1CCC(c2[nH]ncc2S(C)(=O)=O)C1` (centres undefined), the cytotoxicity at 10 µM is -9.83%.
In the case of `CCOCCN1CCC(c2cnccn2)CC1` it was 5.8%; in that of `CSCC(=O)Nc1ncc(I)cc1C`, -4.7%.
